Tests used:
Mus musculus [1] = assay: Inhibition of picrotoxin-induced seizures in mice by ip administration; assay type: functional
Method in brief: (§1)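 Phase V differentiation in mice: test drug given ip at time of peak therapeutic effect, then the CD₉₇ of each convulsant (picrotoxin, bicuculline, strychnine) given ip as a 0.5% solution; observation 30 min for bicuculline and strychnine, 45 min for picrotoxin. Drug in 30% PEG 400, 0.01 mL/g. ED₅₀ with 95% confidence intervals from ≥3 points in the 10-90% protection range, groups of 6-12 mice.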

Rattus norvegicus [2] = assay: Time to peak effect in Rats was evaluated by Maximal electroshock seizure (MES) test in hours by oral administration; assay type: functional
Method in brief: (§2)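 Oral dosing in 30% PEG 400: phase IV in mice (0.01 mL/g), phase VI in Sprague-Dawley rats (0.004 mL/g). ED50/TD50 found as in phase II, at the stated time of peak effect. MES current 50 mA in mice, 150 mA in rats. PTZ sc 85 mg/kg in mice, 70 mg/kg in rats. Toxicity by rotorod in mice; positional sense, gait and stance in rats. PI = TD50/ED50.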

Mus musculus [3] = species on record: Mus musculus; assay: Time to peak toxicity was evaluated by Maximal electroshock seizure test in hours; assay type: functional
Mus musculus [4] = species on record: Mus musculus; assay: Time to peak activity was evaluated by Maximal electroshock seizure test in hours; assay type: functional
Rattus norvegicus [5] = assay: Median Effective dose was evaluated by Subcutaneous pentylenetetrazole seizure test in Rats by oral administration; assay type: functional
Mus musculus [6] = assay: Median Effective dose was evaluated by Subcutaneous pentylenetetrazole seizure test in mice by oral administration; assay type: functional
Rattus norvegicus [7] = assay: Median Effective dose was evaluated by Maximal electroshock seizure (MES) test in Rats by oral administration; assay type: functional
Mus musculus [8] = assay: Median effective dose was evaluated by subcutaneous pentylenetetrazole seizure test through intraperitoneal administration; assay type: functional
Method in brief: (§3)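 Phase II in mice, ip dosing in 30% PEG 400. Groups of 6-12 mice per dose until at least three points fall in 10-90% protection. […] MES: 50 mA, 0.2 s corneal. scMet: pentylenetetrazol 85 mg/kg sc.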

Mus musculus [9] = assay: Median Effective dose was evaluated by Maximal electroshock seizure (MES) test in mice by oral administration; assay type: functional
Mus musculus [10] = assay: Inhibition of seizures induced in mice by a convulsant dose of bicuculline through ip administration; assay type: functional; method in brief: as §1
Mus musculus [11] = species on record: Mus musculus; assay: Median hypnotic dose was evaluated by loss of righting reflex; assay type: functional
Mus musculus [12] = assay: Time to peak effect in mice was evaluated by Neurologic toxicity (rotarod test) in hours by oral administration; assay type: functional
Method in brief: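 Oral dosing in mice in 30% PEG 400 (0.01 mL/g). Neurologic deficit was scored by the rotorod ataxia test, and the time of peak effect was given in hours.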

Rattus norvegicus [13] = assay: […] was evaluated by Neurologic toxicity (rotarod test) in Rats by oral administration; assay type: functional
Mus musculus [14] = assay: Inhibition of seizures induced in mice by a convulsant dose of strychnine through ip administration; assay type: functional; method in brief: as §1
Mus musculus [15] = assay: Median effective dose was evaluated by Maximal electroshock seizure test through intraperitoneal administration; assay type: functional; conditions: ip; method in brief: as §3
Mus musculus [16] = assay: Median lethal dose was evaluated by mortality after 24 hr through ip injection administration; assay type: functional
Method in brief: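 Mice were dosed ip in 30% PEG 400. Mortality was scored 24 h after injection in groups of eight. The 24-h LD₅₀ was derived as for the ED₅₀/TD₅₀, with 95% confidence intervals.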

Rattus norvegicus [17] = assay: Time to peak effect in Rats was evaluated by Neurologic toxicity (rotarod test) in hours by oral administration; assay type: functional
Mus musculus [18] = assay: Time to peak effect in mice was evaluated by Subcutaneous pentylenetetrazole seizure test in hours by oral administration; assay type: functional; method in brief: as §2
Rattus norvegicus [19] = assay: Time to peak effect in Rats was evaluated by Subcutaneous pentylenetetrazole seizure test in hours by oral administration; assay type: functional; method in brief: as §2
Mus musculus [20] = assay: Median toxic dose was evaluated by […] through intraperitoneal administration; assay type: functional
Mus musculus [21] = assay: Time to peak effect in mice was evaluated by Maximal electroshock seizure (MES) test in hours by oral administration; assay type: functional; method in brief: as §2
Rattus norvegicus [22] = species on record: Rattus norvegicus; assay: Protective index (TD50/ED50) was determined against scMet induced seizure in rat.; assay type: functional
Method in brief: as §2, with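 “rats.” for “rats. PTZ sc 85 mg/kg in mice, 70 mg/kg in rats.”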

Rattus norvegicus [23] = species on record: Rattus norvegicus; assay: Protective index (TD50/ED50) was determined against MES induced seizure in rat.; assay type: functional
Method in brief: as §2, with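 “rats.” for “rats. PTZ sc 85 mg/kg in mice, 70 mg/kg in rats.”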

Mus musculus [24] = assay: Anti-seizure activity was evaluated by Neurologic toxicity (rotarod test) at dose 600 mg/kg after 4.0 hours; + denotes neurotoxicity; assay type: functional, organism-based; set-up: dose 600 mg/kg
Method in brief: (§4)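 Phase I neurotoxicity in mice by rotorod ataxia test. Compound given ip at 30, 100, 300 or 600 mg/kg in 30% PEG 400, read 0.5 h and 4 h after. Scored ++++ to + for toxicity at 30 to 600 mg/kg; - means no toxicity.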

Mus musculus [25] = assay: Anti-seizure activity was evaluated by Neurologic toxicity (rotarod test) at dose 300 mg/kg after 0.5 hours; ++ denotes antiseizure activity; assay type: functional, organism-based; set-up: dose 300 mg/kg; method in brief: as §4
Mus musculus [26] = assay: Anti-seizure activity was evaluated by Subcutaneous pentylenetetrazole seizure test at dose 300 mg/kg after 4.0 hours; ++ denotes antiseizure activity; assay type: functional, organism-based; set-up: dose 300 mg/kg
Method in brief: (§5)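 Phase I screen in mice: ip dosing at 30, 100, 300 and 600 mg/kg in 30% PEG 400, read 0.5 h and 4 h after. Pentylenetetrazol given sc at CD97 (85 mg/kg). Protection means no clonic spasm of at least 5 s over 30 min. Scored ++++ to + for 30 to 600 mg/kg.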

Mus musculus [27] = assay: Anti-seizure activity was evaluated by Maximal electroshock seizure (MES) test at dose 100 mg/kg after 0.5 hours; +++ denotes antiseizure activity; assay type: functional, organism-based; set-up: dose 100 mg/kg
Method in brief: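 Phase I screen in mice: ip injection at 30, 100, 300 and 600 mg/kg in 30% PEG 400 (0.01 mL/g). Test run 0.5 h and 4 h after dosing. 60-Hz AC, 50 mA, via corneal electrodes for 0.2 s. Protection means abolition of hind-leg tonic extension. Scored ++++ to + for activity at 30 to 600 mg/kg.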

Mus musculus [28] = assay: Anti-seizure activity was evaluated by Subcutaneous pentylenetetrazole seizure test at dose 100 mg/kg after 0.5 hours; +++ denotes antiseizure activity; assay type: functional, organism-based; set-up: dose 100 mg/kg; method in brief: as §5
Mus musculus [29] = assay: Anti-seizure activity was evaluated by Subcutaneous pentylenetetrazole seizure test at dose 300 mg/kg after 0.5 hours; ++ denotes antiseizure activity; assay type: functional, organism-based; set-up: dose 300 mg/kg; method in brief: as §5

| Compound | TPE (Rattus norvegicus [2]) | TPE (Mus musculus [3]) | TPE (Mus musculus [4]) | ED50 (Rattus norvegicus [5]) | ED50 (Mus musculus [6]) | ED50 (Mus musculus [8]) | ED50 (Mus musculus [10]) | HD50 (Mus musculus [11]) | TPE (Mus musculus [12]) | ED50 (Mus musculus [14]) | ED50 (Mus musculus [15]) | TPE (Rattus norvegicus [17]) | TPE (Mus musculus [18]) | TPE (Rattus norvegicus [19]) | TD50 (Mus musculus [20]) | TPE (Mus musculus [21]) | PI (Rattus norvegicus [22]) | PI (Rattus norvegicus [23]) | Activity (Mus musculus [24]) | Activity (Mus musculus [25]) | other results |
| --- | --- | --- | --- | --- | --- | --- | --- | --- | --- | --- | --- | --- | --- | --- | --- | --- | --- | --- | --- | --- | --- |
| CCC1(c2ccccc2)C(=O)NC(=O)NC1=O [PHENOBARBITAL] | 5 h | 0.5 | 1 | 12 mg/kg | 13 mg/kg | 13 mg/kg | 38 mg/kg | 135 mg/kg | 2 h | 28 mg/kg | 22 mg/kg | 0.5 h | 2 h | 5 h | 69 mg/kg | 2 h |  |  |  |  | ED50 (Mus musculus [1]): 95 mg/kg; ED50 (Rattus norvegicus [7]): 9.1 mg/kg; ED50 (Mus musculus [9]): 20 mg/kg; TD50 (Rattus norvegicus [13]): 61 mg/kg; LD50 (Mus musculus [16]): 265 mg/kg |
| O=C(Cc1cccc(Cl)c1)NS(=O)(=O)C(F)(F)F |  | 0.5 | 2 |  |  | 35 mg/kg |  |  |  |  | 6.8 mg/kg |  |  |  | 249 mg/kg |  | 7.2 | 37 | Antiseizure activity | Antiseizure activity | Activity (Mus musculus [26]): Antiseizure activity; Activity (Mus musculus [27]): Antiseizure activity; Activity (Mus musculus [28]): Antiseizure activity |
| CCCC(CCC)C(=O)O [VALPROIC ACID] | 0.5 h | 0.25 | 0.25 | 180 mg/kg | 388 mg/kg | 149 mg/kg | 360 mg/kg | 885 mg/kg | 2 h | 387 mg/kg |  | 1 h | 1 h | 0.5 h |  | 1 h |  |  |  |  |  |
| O=C(Cc1ccc([N+](=O)[O-])cc1)NS(=O)(=O)C(F)(F)F |  | 6 | 4 |  |  | 20 mg/kg |  |  |  |  | 12 mg/kg |  |  |  | 482 mg/kg |  | 24 | 39 | Antiseizure activity | Antiseizure activity | Activity (Mus musculus [29]): Antiseizure activity; Activity (Mus musculus [27]): Antiseizure activity |

From ChEMBL document CHEMBL1129543, “Synthesis and evaluation of N-(phenylacetyl)trifluoromethanesulfonamides as anticonvulsant agents” (J Med Chem, 1996)
